≈ marks a conversion by molar mass, not a printed value. Calls of active or inactive are those of the source. The calls are words filed in the database; no cut-off is given here.
Legend:
[1] = Cmax in human serum at 7.5 mg/kg; format: ADME, organism-based; set-up: dose 7.5 mg/kg
[2] = Half life in human serum at 7.5 mg/kg; format: ADME, organism-based; set-up: dose 7.5 mg/kg
[3] = test system: Staphylococcus aureus; assay: Antibacterial activity against methicillin-susceptible Staphylococcus aureus ATCC 13709 after 18 to 24 hrs by macrodilution technique; format: functional
How it was run: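 Broth macrodilution per CLSI, run in triplicate on separate occasions. Twofold serial drug dilutions in broth, inoculum approx. 5 × 10⁵ CFU/ml, 37°C for 18 to 24 h. MIC taken as the lowest concentration with no visible growth.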

[4] = test system: Staphylococcus aureus; assay: Antibacterial activity against methicillin-susceptible Staphylococcus aureus ATCC 13709 assessed as bacterial killing at 50 times MIC after 24 hrs in presence of human albumin; format: functional, organism-based
[5] = test system: Staphylococcus aureus; assay: Antibacterial activity against methicillin-resistant Staphylococcus aureus ATCC 33591 assessed as bacterial regrowth at 1 times MIC after 24 hrs in presence of human albumin; format: functional, organism-based
How it was run: (§1)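 Static time-kill in M-H broth, in M-H broth with 40 g/liter fatty-acid-free purified human albumin, or in M-H broth with inactivated 50% human serum. Inoculum approx. 5 × 10⁵ CFU/ml, drug at 0.5, 1, 2.5, 5, 10, 25 and 50× MIC, 37°C. Samples at 0, 3, 6, 12 and 24 h plated on blood agar, counted after 24 h. Detection limit 5 × 10¹ CFU/ml. Run in duplicate.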

[6] = test system: Staphylococcus aureus; assay: Antibacterial activity against methicillin-resistant Staphylococcus aureus ATCC 33591 assessed as bacterial killing at 50 times MIC after 24 hrs in presence of human albumin; format: functional, organism-based; how it was run: as §1
[7] = test system: Staphylococcus aureus; assay: Antibacterial activity against methicillin-resistant Staphylococcus aureus ATCC 33591 assessed as bacterial killing at 50 times MIC after 24 hrs; format: functional, organism-based; how it was run: as §1
[8] = test system: Staphylococcus aureus; assay: Antibacterial activity against methicillin-susceptible Staphylococcus aureus ATCC 13709 assessed as bacterial killing at 0.5 to 50 times MIC after 24 hrs in presence of 50% human serum; format: functional, organism-based
[9] = Half life in in vitro kinetic model containing Mueller-Hinton broth and bacteria; format: physicochemical; conditions: in vitro kinetic model with bacteria
How it was run: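 Drug levels in kinetic-model samples measured by agar-well diffusion bioassay with Bacillus stearothermophilus ATCC 3032: 24 h prediffusion at 22°C, then overnight at 55°C; samples and standards in triplicate; detection limit 1 mg/liter.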

[10] = Ratio of AUC in in vitro kinetic model containing Mueller-Hinton broth and methicillin-susceptible Staphylococcus aureus ATCC 13709 to MIC for methicillin-susceptible Staphylococcus aureus ATCC 13709 in bacterial regrowth stage; format: functional
[11] = test system: Staphylococcus aureus; assay: Antibacterial activity against methicillin-susceptible Staphylococcus aureus ATCC 13709 assessed as change in bacterial burden at 1 mg/liter after 6 hrs; format: functional
[12] = test system: Staphylococcus aureus; assay: Antibacterial activity against methicillin-susceptible Staphylococcus aureus ATCC 13709 assessed as change in bacterial burden at 1 mg/liter after 8 hrs; format: functional
[13] = test system: Staphylococcus aureus; assay: Antibacterial activity against methicillin-resistant Staphylococcus aureus ATCC 33591 assessed as change in bacterial burden at 20 mg/liter after 2 hrs; format: functional
How it was run: (§2)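 In vitro kinetic model: spinner flask with 0.45-μm filter and prefilter, stirred, M-H broth at 37°C, starting inoculum approx. 5 × 10⁵ CFU/ml. Single initial drug dose of 1.0 to 40 mg/liter, with flow set to give a half-life of approx. 8 h. Viable counts at 0, 2, 4, 6, 8, 12 and 24 h. Duplicate runs per strain and concentration.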

[14] = test system: Staphylococcus aureus; assay: Antibacterial activity against methicillin-resistant Staphylococcus aureus ATCC 33591 assessed as change in bacterial burden at 10 mg/liter after 24 hrs; format: functional; how it was run: as §2
[15] = test system: Staphylococcus aureus; assay: Antibacterial activity against methicillin-resistant Staphylococcus aureus ATCC 33591 assessed as change in bacterial burden at 10 mg/liter after 4 hrs; format: functional; how it was run: as §2
[16] = test system: Staphylococcus aureus; assay: Antibacterial activity against methicillin-resistant Staphylococcus aureus ATCC 33591 assessed as change in bacterial burden at 5 mg/liter after 12 hrs; format: functional; how it was run: as §2
[17] = test system: Staphylococcus aureus; assay: Antibacterial activity against methicillin-resistant Staphylococcus aureus ATCC 33591 assessed as change in bacterial burden at 5 mg/liter after 4 hrs; format: functional; how it was run: as §2
[18] = test system: Staphylococcus aureus; assay: Antibacterial activity against methicillin-resistant Staphylococcus aureus ATCC 33591 assessed as change in bacterial burden at 5 mg/liter after 2 hrs; format: functional; how it was run: as §2
[19] = test system: Staphylococcus aureus; assay: Antibacterial activity against methicillin-resistant Staphylococcus aureus ATCC 33591 assessed as change in bacterial burden at 1 mg/liter after 8 hrs; format: functional; how it was run: as §2
[20] = test system: Staphylococcus aureus; assay: Antibacterial activity against methicillin-susceptible Staphylococcus aureus ATCC 13709 assessed as change in bacterial burden at 5 mg/liter after 4 hrs; format: functional
[21] = test system: Staphylococcus aureus; assay: Antibacterial activity against methicillin-susceptible Staphylococcus aureus ATCC 13709 assessed as change in bacterial burden at 5 mg/liter after 2 hrs; format: functional
[22] = test system: Staphylococcus aureus; assay: Antibacterial activity against methicillin-susceptible Staphylococcus aureus ATCC 13709 assessed as change in bacterial burden at 2.5 mg/liter after 8 hrs; format: functional
[23] = test system: Staphylococcus aureus; assay: Antibacterial activity against methicillin-susceptible Staphylococcus aureus ATCC 13709 assessed as change in bacterial burden at 2.5 mg/liter after 4 hrs; format: functional
[24] = test system: Staphylococcus aureus; assay: Antibacterial activity against methicillin-susceptible Staphylococcus aureus ATCC 13709 assessed as change in bacterial burden at 2.5 mg/liter after 2 hrs; format: functional
[25] = test system: Staphylococcus aureus; assay: Antibacterial activity against methicillin-resistant Staphylococcus aureus ATCC 33591 assessed as change in bacterial burden at 40 mg/liter after 4 hrs; format: functional; how it was run: as §2
[26] = test system: Plasma; assay: Protein binding in human plasma; format: ADME, cell-free
[27] = test system: Staphylococcus aureus; assay: Antibacterial activity against methicillin-susceptible Staphylococcus aureus ATCC 13709 assessed as change in bacterial burden at 40 mg/liter after 24 hrs; format: functional
[28] = test system: Staphylococcus aureus; assay: Antibacterial activity against methicillin-susceptible Staphylococcus aureus ATCC 13709 assessed as change in bacterial burden at 40 mg/liter after 12 hrs; format: functional; how it was run: as §2
[29] = test system: Staphylococcus aureus; assay: Antibacterial activity against methicillin-susceptible Staphylococcus aureus ATCC 13709 assessed as change in bacterial burden at 40 mg/liter after 2 hrs; format: functional; how it was run: as §2
[30] = test system: Staphylococcus aureus; assay: Antibacterial activity against methicillin-susceptible Staphylococcus aureus ATCC 13709 assessed as change in bacterial burden at 20 mg/liter after 8 hrs; format: functional; how it was run: as §2
[31] = test system: Staphylococcus aureus; assay: Antibacterial activity against methicillin-susceptible Staphylococcus aureus ATCC 13709 assessed as change in bacterial burden at 20 mg/liter after 6 hrs; format: functional; how it was run: as §2
[32] = test system: Staphylococcus aureus; assay: Antibacterial activity against methicillin-susceptible Staphylococcus aureus ATCC 13709 assessed as change in bacterial burden at 20 mg/liter after 4 hrs; format: functional
[33] = test system: Staphylococcus aureus; assay: Antibacterial activity against methicillin-susceptible Staphylococcus aureus ATCC 13709 assessed as change in bacterial burden at 10 mg/liter after 12 hrs; format: functional
[34] = test system: Staphylococcus aureus; assay: Antibacterial activity against methicillin-susceptible Staphylococcus aureus ATCC 13709 assessed as change in bacterial burden at 10 mg/liter after 8 hrs; format: functional
[35] = test system: Staphylococcus aureus; assay: Antibacterial activity against methicillin-susceptible Staphylococcus aureus ATCC 13709 assessed as change in bacterial burden at 10 mg/liter after 4 hrs; format: functional
[36] = test system: Staphylococcus aureus; assay: Antibacterial activity against methicillin-susceptible Staphylococcus aureus ATCC 13709 assessed as change in bacterial burden at 10 mg/liter after 2 hrs; format: functional; how it was run: as §2
[37] = test system: Staphylococcus aureus; assay: Antibacterial activity against methicillin-susceptible Staphylococcus aureus ATCC 13709 assessed as change in bacterial burden at 5 mg/liter after 6 hrs; format: functional

**Q.** What does the source list for CCCCCCCCCCNCCN[C@@]1(C)C[C@H](O[C@H]2[C@H](Oc3c4cc5cc3Oc3ccc(cc3Cl)[C@@H](O)[C@@H](NC(=O)[C@@H](CC(C)C)NC)C(=O)N[C@@H](CC(N)=O)C(=O)N[C@H]5C(=O)N[C@H]3C(=O)N[C@H](C(=O)N[C@H](C(=O)O)c5cc(O)c(CNCP(=O)(O)O)c(O)c5-c5cc3ccc5O)[C@H](O)c3ccc(c(Cl)c3)O4)O[C@H](CO)[C@@H](O)[C@@H]2O)O[C@@H](C)[C@H]1O [TELAVANCIN]?
**A.** Cmax [1]: 60 µg/mL; half-life [2]: 7 h; MIC [3]: 1 µg/mL (≈ 0.57 µM); Activity [4]: Active; Activity [5]: Active; Activity [6]: Active; Activity [7]: Active; Activity [8]: Active; half-life [9]: 8 h; Activity [10]: inactive; deltalog10CFU/ml [11]: -2; deltalog10CFU/ml [12]: -2.6; deltalog10CFU/ml [13]: -1; deltalog10CFU/ml [14]: -5.1; deltalog10CFU/ml [15]: -2.2; deltalog10CFU/ml [16]: -4.2; deltalog10CFU/ml [17]: -2.1; deltalog10CFU/ml [18]: -0.9; deltalog10CFU/ml [19]: -3.5; deltalog10CFU/ml [20]: -2.3; deltalog10CFU/ml [21]: -1.2; deltalog10CFU/ml [22]: -3.4; deltalog10CFU/ml [23]: -1.6; deltalog10CFU/ml [24]: -1.1; deltalog10CFU/ml [25]: -2.7; Activity [26]: 92%; deltalog10CFU/ml [27]: -4.7; deltalog10CFU/ml [28]: -4.7; deltalog10CFU/ml [29]: -1.9; deltalog10CFU/ml [30]: -4.6; deltalog10CFU/ml [31]: -3.9; deltalog10CFU/ml [32]: -2.9; deltalog10CFU/ml [33]: -4.5; deltalog10CFU/ml [34]: -4.3; deltalog10CFU/ml [35]: -2.4; deltalog10CFU/ml [36]: -1.2; deltalog10CFU/ml [37]: -3.4
